Screening results (PubChem BioAssay)
WT yeast gro inh – growth inhibition of WT yeast, mitochondrial fusion screen | mitochondrial fusion phenotypic screen, WT strain | inhibition, % at 10 µM | 2.1% of 190,000 active | AID 1362; in the data active = inhibition above about 58%; tested in S. cerevisiae
PMI activator – phosphomannose isomerase (human) activation. P34949. activation factor at 20 µM. AID 1214. purified human PMI, coupled resazurin fluorescence, 20 min; stronger effect = higher value; 1 = vehicle control, 0 substrate-free wells. 0.005% of 190,000 active;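 active = activation factor of 2 or more at 20 µM, relative to plate controls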
Target sequence (P34949 whole entry, looked up): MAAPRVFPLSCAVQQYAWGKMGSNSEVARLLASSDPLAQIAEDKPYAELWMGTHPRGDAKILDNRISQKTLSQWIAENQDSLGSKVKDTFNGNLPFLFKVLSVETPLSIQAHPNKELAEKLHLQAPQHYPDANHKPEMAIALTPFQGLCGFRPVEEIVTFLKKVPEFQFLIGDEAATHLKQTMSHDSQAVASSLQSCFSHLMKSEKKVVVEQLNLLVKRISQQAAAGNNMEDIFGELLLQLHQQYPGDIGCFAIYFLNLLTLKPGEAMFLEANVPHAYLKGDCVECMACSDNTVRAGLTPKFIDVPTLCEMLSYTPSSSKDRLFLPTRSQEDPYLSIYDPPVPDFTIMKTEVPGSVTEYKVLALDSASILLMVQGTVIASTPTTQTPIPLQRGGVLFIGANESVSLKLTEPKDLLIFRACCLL
Lmaj promast – inhibitors of Leishmania major promastigote growth | Leishmania major promastigotes, resazurin fluorescence viability | 9% of 200,000 active | inhibition, % at 10 µM | AID 1063; in the data active = inhibition above about 50%;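 note: promastigotes grown with compound for 44 hours at 28 °C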
PMI act hi M6P – increases human PMI activity with near-saturating mannose 6-phosphate; P34949; 0.34% of 190,000 active; coupled PMI enzyme assay, resazurin fluorescence, 20 min; stronger effect = higher value; 1 = untreated enzyme, 0 = substrate-free blank; activation factor at 20 µM;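 active = activation factor of 2 or more at 20 µM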
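Test system: human phosphomannose isomerase with PGI, G6PDH, diaphorase coupling enzymes; amount: 15 ng/mL PMI; incubation: enzyme reaction with compound 20 min at room temperature; technique: resorufin fluorescence (Ex 544/Em 590 nm) from resazurin via diaphorase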
Diaphorase act – counter-screen for diaphorase-based assays: diaphorase activators and chemical reducers; Diaphorase/resazurin coupled assay, resorufin fluorescence, 16 min; stronger effect = higher value; 1 = vehicle wells, 0 = NADH-free wells; activation factor at 20 µM; 0.005% of 190,000 active; AID 1229;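 active = diaphorase activity raised at least twofold by the compound at 20 µM; inactive = activation factor below 2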
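Measured by – red resorufin fluorescence at 544/590 nm excitation/emission · Test system – Clostridium kluyveri diaphorase, purified enzyme · Incubation – reaction time 16 min, room temperature · Buffer or medium – 50 mM HEPES pH 7.4 with 4.542 mM MgCl2, 0.005% Tween 20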
Numbers stand for hits; 0 = inactive. A selection: hits, their analogues and other compounds. The true share with any hit is near 10%.

SMILES	WT yeast gro inh	PMI activator	Lmaj promast	PMI act hi M6P	Diaphorase act
Cn1c(-c2c(N)n(CCc3ccccc3)c3nc4ccccc4nc23)nc2ccccc21	0	0	100	0	0
Cc1ccc(NC(=O)/C(=C\c2cccnc2)NC(=O)c2ccco2)cc1	0	0	0	0	0
Cn1c(=O)[nH]c(=O)c2c1nc(N1CCCCC1)n2CCCSc1nnnn1-c1ccccc1	0	0	0	0	0
O=c1ccccn1CCOc1ccccc1Cl	0	0	0	0	0
CC(=O)n1cc([C@@H]2C=C(C(=O)N3CCN(Cc4ccccc4)CC3)O[C@H](OCc3ccc(CO)cc3)C2)c2ccccc21	0	0	97	0	0
Fc1ccc(-n2cc(CNCCc3ccncc3)c(-c3ccccc3Cl)n2)cc1	0	0	64	0	0
Cc1ccc(C(=O)Nc2ccc(F)cc2)o1	0	0	51	0	0
O=C(Nc1cccc(NC(=O)c2ncn[nH]2)c1)c1cccc(Cl)c1	0	0	100.0	0	0
CC(NC(=O)CNC(=S)N(Cc1ccccc1)Cc1cccnc1)c1ccccc1 (stereo not drawn)	0	0	65	0	0
Nc1ncnc(Nc2cc(Cl)cc(Cl)c2)c1[N+](=O)[O-]	0	0	55	0	0
CCOc1ccc(CCNC(=O)Cn2cccc2C(=O)c2ccccc2C)cc1OCC	0	0	60.7	0	0
O=c1n(-c2ccccc2)c(=O)n2n1CC(O)C2	0	0	0	0	0
CCN(CC)c1ccc(N=Nc2nn(C)c(C)c2[N+](=O)[O-])cc1	0	0	53.0	0	0
COc1cc(CCC(=O)Nc2cc(C)cc(C)c2)cc(OC)c1OC	0	0	0	0	0
COc1cccc(C2SCC(=O)N2c2ccc(Cl)cc2)c1OC (stereo not drawn)	0	0	67	0	0
COc1cc2c(cc1NC(=S)NC(=O)/C=C/c1ccc(OC)c(OC)c1)oc1ccccc12	0	0	0	0	0
COc1ccc(OC)c(/C=C/C(=O)N(C)CC(=O)Nc2cc(C)ccc2C)c1	0	0	87	0	0
Nc1c(C(=O)NCCN2CCOCC2)c2nc3ccccc3nc2n1-c1ccccc1	0	0	0	0	0
CN(Cc1ccc(Cl)s1)C(=O)CCl	0	0	84	0	0
C/C=C(/C(=C/C)c1ccc(O)cc1)c1ccc(O)cc1	63	0	0	0	0
CS(=O)(=O)N1CC(C(=O)O)Oc2ccc(CC(=O)O)cc21 (stereo not drawn)	0	0	0	0	0
CC(/C=C/c1ccco1)=N/NC(=O)OC(C)(C)C	0	0	0	0	0
O=C(COC(=O)/C=C/c1ccc(S(=O)(=O)N2CCc3ccccc32)cc1)NC1CCS(=O)(=O)C1 (stereo not drawn)	0	0	0	0	0
CCN(CC(=O)Nc1c(C(=O)OC)[nH]c2ccc(Cl)cc12)c1ccc2c(c1)OCO2	68.2	0	0	0	0
CC(C)(O)C#Cc1ccc(C(=O)NCc2ccccc2F)cc1	0	0	0	0	0
SMILES	WT yeast gro inh	PMI activator	Lmaj promast	PMI act hi M6P	Diaphorase act
Cc1cc(C)c2nc(N3CCC(C(=O)NCCCN4CC(C)CC(C)C4)CC3)sc2c1 (stereo not drawn)	69	0	99	0	0
O=C(NC(=S)NCCO)c1sc2ccccc2c1Cl	0	0	63	0	0
O=C1CCCC(=O)C1CS(=O)(=O)c1ccccc1	0	0	0	0	0
Cc1cc(SCC(=O)c2cccs2)nc2ccccc12	0	0	0	0	0
O=C(NC(Nc1nc2ccc([N+](=O)[O-])cc2s1)(C(F)(F)F)C(F)(F)F)c1ccccc1Cl	0	0	100	0	0
O=C(Nc1ccccc1)C1=C[C@@H](c2csc3ccccc23)C[C@@H](OCc2ccc(CO)cc2)O1	0	0	58	0	0
Cc1cc(NCc2ccccc2)nc2ccccc12	0	0	53.3	0	0
CCCCc1ccc(NC(=O)COc2ccc(C(=O)Nc3ccccc3OC)cc2)cc1	0	0	72	0	0
O=C1C2C3C=CC(C2C(=O)N1c1cccc(O)c1)C1C2C(=O)N(c4cccc(O)c4)C(=O)C2C31 (stereo not drawn)	0	0	0	0	0
Cc1ccc(C)c2nc3sc(C(=O)O)cc3cc12	0	0	0	0	0
O=C(c1cc2n(n1)C(C(F)(F)F)CC(c1ccco1)N2)N1CCc2ccccc2C1 (stereo not drawn)	0	0	54.3	0	0
Cc1cc(C)n(-c2ccc(C(=O)Nc3ccc(C)c(S(=O)(=O)N(C)C)c3)cc2)n1	0	0	53.2	0	0
Cc1ccc(CNC(=O)COC(=O)c2cnc(C)cn2)cc1	0	0	0	0	0
S=c1[nH]nc(-c2cccnc2)n1C1CCCCC1	0	0	53	0	0
CCOC(=O)CC1C(=O)NCCN1Cc1cccs1 (stereo not drawn)	0	0	0	0	0
O=C(c1cnn2c(C(F)(F)F)cc(-c3ccc4c(c3)OCO4)nc12)N1CCCC1	0	0	77	0	0
COc1ccc(-c2nnc(SCc3nc4ccccc4s3)n2C(C)C)cc1	0	0	84	0	0
COc1cc(NC(=O)c2ccco2)c(C(=O)OCC(=O)c2c[nH]c3ccccc23)cc1OC	0	0	55	0	0
COc1cccc2c1C(=O)c1c(O)c3c(c(O)c1C2=O)C[C@@](O)(C(C)=O)C[C@@H]3O[C@H]1C[C@H](N)[C@H](O)[C@H](C)O1	67	0	100	0	0
Cc1ccc(C)c(N2CCN(C(=S)Nc3ccc4nc(N5CCOCC5)cc(C)c4c3)CC2)c1	0	0	0	0	0
O=C(Nc1ccccc1N1CCN(c2ccccc2)CC1)C12CC3CC(CC(C3)C1)C2	0	0	98	0	0
COc1ccc(Oc2nc(-c3ccccn3)ncc2OC)cc1	0	0	0	0	0
CCCCCCc1ccc(OCC(=O)O)cc1OCC(=O)O	0	0	0	0	0
CCn1nc(C)c(CN2CCCC(CO)(Cc3ccccc3)C2)c1C (stereo not drawn)	0	0	61	0	0
O=C(CCCSc1ccccc1)Nc1nc(-c2ccccn2)cs1	69	0	100	0	0
SMILES	WT yeast gro inh	PMI activator	Lmaj promast	PMI act hi M6P	Diaphorase act
CCOC(=O)C1=C(C)N(c2ccccc2)C(=O)NC1c1cccc([N+](=O)[O-])c1 (stereo not drawn)	0	0	95	0	0
COc1cc(CCC(=O)Nc2ccc(Cl)c(C(F)(F)F)c2)cc(OC)c1OC	0	0	0	0	0
O=C(CSc1nc2ccc([N+](=O)[O-])cc2[nH]1)NCCc1ccccc1	0	0	0	0	0
O=C1NCCc2c1[nH]c1ccccc21	0	0	0	0	0
Cc1cc(C)cc(NC(=O)C2(c3ccccc3)CC2(Cl)Cl)c1 (stereo not drawn)	0	0	0	0	0
NC1=NC(=O)C2(COC(c3cccnc3)OC2)S1 (stereo not drawn)	0	0	0	0	0
CC(Nc1c([N+](=O)[O-])c(=O)oc2ccccc12)C(Cl)c1ccccc1 (stereo not drawn)	0	0	56.3	0	0
O=[N+]([O-])c1ccc(Sc2nccn2Cc2ccccc2)c([N+](=O)[O-])c1	0	0	100.7	0	0
O=C(OCCNC(=O)c1ccc2ccccc2n1)c1ccc(F)cc1	0	0	0	0	0
O=C(N/N=C/c1cc([N+](=O)[O-])ccc1N1CCNCC1)c1ccc([N+](=O)[O-])cc1	0	0	86.2	0	0
Cc1cc(=O)oc2cc(Oc3ncccc3[N+](=O)[O-])ccc12	0	0	0	0	0
c1csc(C(c2nnnn2C2CCCCC2)N2CCCC3(CCCCC3)C2)c1 (stereo not drawn)	62	0	0	0	0
Cc1ccc(-c2cc(C(=O)NCc3ccccn3)c3ccccc3n2)cc1C	0	0	87.8	0	0
